SMILES strings stand for the structures. In brackets after ≈: the same amount, converted by molar mass.

From ChEMBL document CHEMBL4422693, “Antifungal Phenylpropanoid Glycosides from Lippia rubella” (J Nat Prod, 2019) come the findings set out here.

For data set [1], the system named is Candida parapsilosis. In words: Antifungal activity against Candida parapsilosis ATCC 22019 after 24 hrs by micro broth dilution method. Format: functional. Particulars: Lodderomyces parapsilosis, ATCC 22019, 24 h. In general terms: In broth dilution the organism is exposed to a series of concentrations in liquid medium.
The next data set deals with Candida albicans. In words: Antimicrobial activity against Candida albicans ATCC 10231 after 48 hrs by microbroth dilution method. Format: functional. The following applies: ATCC 10231, 48 h. In a few lines:
(§1)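 CLSI M27-A broth microdilution. Fungi at 10^6 cells/mL were grown in fresh BHI medium with samples at 1 pg/mL to 1 mg/mL, at 37 °C for 48 h. Growth was read daily by visible turbidity. MIC was the lowest concentration preventing growth. Inhibition was confirmed with resazurin (5 mg/100 mL PBS, pH 7.2) after a further 3 h at 37 °C. Amphotericin B was the positive control.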

Data set [2] relates to Cryptococcus neoformans. In words: Antifungal activity against Cryptococcus neoformans isolate T1444 after 48 hrs by micro broth dilution method. The following applies: isolate T1444, 48 h. Format: functional. In a few lines:
as §1

The subject of data set [3] is Candida parapsilosis. In words: Antifungal activity against Candida parapsilosis ATCC 22019 after 48 hrs by micro broth dilution method. Particulars: Lodderomyces parapsilosis, ATCC 22019, 48 h.
In data set [4] the test system is Cryptococcus neoformans. In words: Antifungal activity against Cryptococcus neoformans isolate T1444 assessed as FIC index after 48 hrs in presence of amphotericin B by micro broth dilution method. Type of data set: functional. A digest of the protocol:
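Checkerboard dose matrix in microplates. Sample and amphotericin B were each used below their single-agent MICs. Inoculum was 10^3 cells/mL, incubated at room temperature for 48 h. Growth was read visually and confirmed with resazurin. FIC for each agent is the MIC in combination divided by the MIC alone, and FICindex is the sum of the two FICs. Synergy is <0.5, additive is >0.5 to ≤1, and antagonism is >4.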

Data set [5] is described as follows: Hemolytic activity in human RBC after 1 hr by spectrophotometric method. Type of data set: ADME, cell-based, Erythrocyte. The following applies: human red blood cells (erythrocytes). In a few lines:
(§2)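 Sample solutions (2000 to 15.6 μg/mL before mixing) were incubated with a 4% human O+ erythrocyte suspension in PBS (1:4 by volume) for 1 h at 37 °C. PBS was then added, and lysis was read at 590 nm. PBS served as the negative control and water as the positive control.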

Data set [6] relates to Cryptococcus neoformans. In words: Antifungal activity against Cryptococcus neoformans ATCC 24067 after 48 hrs by micro broth dilution method. Format: functional. The following applies: ATCC 24067, 48 h. In a few lines: as §1
In the next data set the test system is Erythrocyte. In words: Hemolytic activity in human RBC at MIC after 1 hr by spectrophotometric method. Format: ADME, cell-based. A digest of the protocol: as §2

By MIC is commonly meant the lowest concentration that inhibits growth of the organism. Read a low MIC as a more susceptible organism. As for `C[C@@H]1O[C@@H](O[C@@H]2[C@@H](O)[C@H](OCCc3ccc(O)c(O)c3)O[C@H](CO)[C@H]2OC(=O)/C=C/c2ccc(O)cc2)[C@H](O)[C@H](OC(=O)/C=C/c2ccc(O)c(O)c2)[C@H]1O`, the MIC was more than 125 µg/mL against Candida parapsilosis [1], more than 125 µg/mL against Candida albicans and 125 µg/mL (≈ 162 µM) in the data set on Cryptococcus neoformans [2].
For the compound `C[C@@H]1O[C@@H](O[C@@H]2[C@@H](O)[C@H](OCCc3ccc(O)c(O)c3)O[C@H](CO)[C@H]2OC(=O)/C=C/c2ccc(O)c(O)c2)[C@H](O)[C@H](O)[C@H]1OC(=O)/C=C/c1ccc(O)c(O)c1`, the MIC against Candida parapsilosis [3] is 125 µg/mL (≈ 159 µM); in the data set with Candida albicans it was more than 125 µg/mL; with Cryptococcus neoformans [2], 15.6 µg/mL (≈ 19.8 µM).
As for `COc1ccc(-c2cc(=O)c3c(O)cc(O[C@@H]4O[C@H](CO[C@@H]5O[C@@H](C)[C@H](O)[C@@H](O)[C@H]5O)[C@@H](O)[C@H](O)[C@H]4O)cc3o2)cc1` [ACACIIN], the minimum inhibitory concentration (MIC) was more than 125 µg/mL against Candida parapsilosis [3], more than 125 µg/mL with Candida albicans and 125 µg/mL (≈ 211 µM) against Cryptococcus neoformans [2].
By HC50 is commonly meant the concentration giving 50% haemolysis. As for `C[C@@H]1O[C@@H](O[C@@H]2[C@@H](O)[C@H](OCCc3ccc(O)c(O)c3)O[C@H](CO)[C@H]2OC(=O)/C=C/c2ccc(O)c(O)c2)[C@H](O)[C@H](O)[C@H]1O` [ACETOSIDE], the “fractional inhibitory concentration index (FICI)” value in the data set with Cryptococcus neoformans [4] turned out to be 0.72. Moreover, the MIC in the data set with Candida parapsilosis [3] is 125 µg/mL (≈ 200 µM); in the data set on Cryptococcus neoformans [6], 62.5 µg/mL (≈ 100 µM); against Candida albicans, more than 125 µg/mL; in the data set with Cryptococcus neoformans [2], 62.5 µg/mL (≈ 100 µM). In data set [5], this compound registered an HC50 at 1 h of 1000 µg/mL. Moreover, the Activity entry with Erythrocyte is listed as “Non-Toxic”.
Take `C[C@@H]1[C@H](O)[C@@H](C)/C=C/C=C/C=C/C=C/C=C/C=C/C=C/[C@H](O[C@@H]2O[C@H](C)[C@@H](O)[C@H](N)[C@@H]2O)C[C@@H]2O[C@](O)(C[C@@H](O)C[C@@H](O)[C@H](O)CC[C@@H](O)C[C@@H](O)CC(=O)O[C@H]1C)C[C@H](O)[C@H]2C(=O)O` [AMPHOTERICIN B]: the MIC against Candida parapsilosis [3] is 0.125 µg/mL (≈ 0.135 µM); against Cryptococcus neoformans [6], 0.125 µg/mL (≈ 0.135 µM); in the data set on Candida albicans it was 0.25 µg/mL (≈ 0.271 µM); in the data set with Cryptococcus neoformans [2], 0.125 µg/mL (≈ 0.135 µM).
On to `C[C@@H]1O[C@@H](OC[C@H]2O[C@@H](OCCc3ccc(O)c(O)c3)[C@H](O)[C@@H](O)[C@@H]2OC(=O)/C=C/c2ccc(O)c(O)c2)[C@H](O)[C@H](O)[C@H]1O` [FORSYTHIASIDE], for which the “fractional inhibitory concentration index (FICI)” value with Cryptococcus neoformans [4] amounted to 0.5. Further, the MIC with Candida parapsilosis [3] is more than 125 µg/mL; in the data set on Cryptococcus neoformans [6], 31.2 µg/mL (≈ 50 µM); with Candida albicans, more than 125 µg/mL; against Cryptococcus neoformans [2] it was 31.2 µg/mL (≈ 50 µM). Besides, the concentration for 50% haemolysis (HC50) at 1 h in data set [5] turned out to be 1000 µg/mL. Besides, the Activity entry in the data set with Erythrocyte is reported as “Non-Toxic”.
In turn, `C[C@@H]1O[C@@H](O[C@@H]2[C@@H](O)[C@H](OCCc3ccc(O)c(O)c3)O[C@H](COC(=O)/C=C/c3ccc(O)c(O)c3)[C@H]2O)[C@H](O)[C@H](O)[C@H]1O` [ISOACTEOSIDE] had a minimal inhibitory concentration (MIC) against Cryptococcus neoformans [2] of more than 125 µg/mL.
For `C[C@@H]1O[C@@H](OC[C@H]2O[C@@H](OCCc3ccc(O)c(O)c3)[C@H](O)[C@@H](O[C@@H]3O[C@@H](C)[C@H](O)[C@@H](O)[C@H]3O)[C@@H]2OC(=O)/C=C/c2ccc(O)c(O)c2)[C@H](O)[C@H](O)[C@H]1O` [POLIUMOSIDE], the minimal inhibitory concentration (MIC) with Candida parapsilosis [3] is more than 125 µg/mL; with Candida albicans, more than 125 µg/mL; in the data set on Cryptococcus neoformans [2], 62.5 µg/mL (≈ 81.1 µM).
